Values after ≈ are worked out from the molar mass of the structure shown.
Experiments:
Type in all cases: functional
Candida albicans = assay: Antifungal activity against Candida albicans Berkout KCCM 50235 after 1 day by twofold broth dilution method; details: Berkout KCCM 50235, 24 h
Method in brief: (§1)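 Two-fold broth dilution in modified Sabouraud dextrose broth. Inoculum about 1 × 10⁵ cells/mL. Test agents at final concentrations from 0.2 to 50.0. Incubated at 37 °C, and MIC read after 1 day. Fluconazole and 5-fluorocytosine served as standard agents.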

Cryptococcus neoformans = assay: Antifungal activity against Cryptococcus neoformans KCCM 50564 after 1 day by twofold broth dilution method; details: KCCM 50564, 24 h; method in brief: as §1
Aspergillus flavus = assay: Antifungal activity against Aspergillus flavus KCCM 11899 after 2 days by twofold broth dilution method; details: KCCM 11899, 48 h
Method in brief: (§2)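 Two-fold broth dilution in modified Sabouraud dextrose broth. Inoculum about 1 × 10⁵ cells/mL. Test agents at final concentrations from 0.2 to 50.0. Incubated at 37 °C, and MIC read after 2 days. Fluconazole and 5-fluorocytosine served as standard agents.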

Aspergillus niger = assay: Antifungal activity against Aspergillus niger KCTC 1231 after 2 days by twofold broth dilution method; details: KCTC 1231, 48 h; method in brief: as §2
Pichia kudriavzevii = assay: Antifungal activity against Candida krusei Berkout KCCM 11655 after 1 day by twofold broth dilution method; details: Berkout KCCM 11655, 24 h; method in brief: as §1
Candida tropicalis = assay: Antifungal activity against Candida tropicalis Berkout KCCM 50662 after 1 day by twofold broth dilution method; details: Berkout KCCM 50662, 24 h; method in brief: as §1

Row | SMILES | MIC (Candida albicans) [µg/mL] | MIC (Cryptococcus neoformans) [µg/mL] | MIC (Aspergillus flavus) [µg/mL] | MIC (Aspergillus niger) [µg/mL] | MIC (Pichia kudriavzevii) [µg/mL] | MIC (Candida tropicalis) [µg/mL]
1 | CCOC(=O)c1c(N)oc2c1c(Sc1ccc(F)c(F)c1)c(O)c1ncncc12 | 3.2 (≈ 7.67 µM) | 6.3 (≈ 15.1 µM) | 3.2 (≈ 7.67 µM) | 12.5 (≈ 29.9 µM) | 6.3 (≈ 15.1 µM) | 3.2 (≈ 7.67 µM)
2 | CCOC(=O)c1c(N)oc2c1c(SCC)c(O)c1ncncc12 | 50 (≈ 150 µM) | 12.5 (≈ 37.5 µM) | 6.3 (≈ 18.9 µM) | 3.2 (≈ 9.6 µM) | 25 (≈ 75 µM) | 25 (≈ 75 µM)
3 | O=C1C(Sc2ccc(F)cc2)=C(Sc2ccc(F)cc2)C(=O)c2ncncc21 | 1.6 (≈ 3.88 µM) | 1.6 (≈ 3.88 µM) | 3.2 (≈ 7.76 µM) | 3.2 (≈ 7.76 µM) | 12.5 (≈ 30.3 µM) | 6.3 (≈ 15.3 µM)
4 | COc1ccc(SC2=C(Sc3ccc(OC)cc3)C(=O)c3ncncc3C2=O)cc1 | 25 (≈ 57.3 µM) | 6.3 (≈ 14.4 µM) | 0.8 (≈ 1.83 µM) | 3.2 (≈ 7.33 µM) | 3.2 (≈ 7.33 µM) | 25 (≈ 57.3 µM)
5 | O=C1C(Sc2ccc(Cl)cc2)=C(Sc2ccc(Cl)cc2)C(=O)c2ncncc21 | 6.3 (≈ 14.1 µM) | 6.3 (≈ 14.1 µM) | 3.2 (≈ 7.19 µM) | 1.6 (≈ 3.59 µM) | 3.2 (≈ 7.19 µM) | 12.5 (≈ 28.1 µM)
6 | O=C1C(Sc2ccc(Br)cc2)=C(Sc2ccc(Br)cc2)C(=O)c2ncncc21 | 6.3 (≈ 11.8 µM) | 12.5 (≈ 23.4 µM) | 6.3 (≈ 11.8 µM) | 3.2 (≈ 5.99 µM) | 6.3 (≈ 11.8 µM) | 50 (≈ 93.6 µM)
7 | Cc1ccc(SC2=C(Sc3ccc(C)cc3)C(=O)c3ncncc3C2=O)cc1 | 12.5 (≈ 30.9 µM) | 50 (≈ 124 µM) | 3.2 (≈ 7.91 µM) | 3.2 (≈ 7.91 µM) | 6.3 (≈ 15.6 µM) | 6.3 (≈ 15.6 µM)

The remaining lines, values ahead:

Row | MIC (Candida albicans) [µg/mL] | MIC (Cryptococcus neoformans) [µg/mL] | MIC (Aspergillus flavus) [µg/mL] | MIC (Aspergillus niger) [µg/mL] | MIC (Pichia kudriavzevii) [µg/mL] | MIC (Candida tropicalis) [µg/mL] | SMILES
8 | 12.5 (≈ 30.4 µM) | 12.5 (≈ 30.4 µM) | 12.5 (≈ 30.4 µM) | 12.5 (≈ 30.4 µM) | 50 (≈ 122 µM) | 25 (≈ 60.8 µM) | CCOC(=O)c1c(N)oc2c1c(Sc1ccc(OC)cc1)c(O)c1ncncc12
9 | 3.2 (≈ 8.09 µM) | 3.2 (≈ 8.09 µM) | 6.3 (≈ 15.9 µM) | 6.3 (≈ 15.9 µM) | 6.3 (≈ 15.9 µM) | 6.3 (≈ 15.9 µM) | CCOC(=O)c1c(N)oc2c1c(Sc1ccc(C)cc1)c(O)c1ncncc12
10 | 25 (≈ 60.1 µM) | 6.3 (≈ 15.1 µM) | 6.3 (≈ 15.1 µM) | 3.2 (≈ 7.69 µM) | 50 (≈ 120 µM) | 50 (≈ 120 µM) | CCOC(=O)c1c(N)oc2c1c(Sc1ccc(Cl)cc1)c(O)c1ncncc12
11 | 12.5 (≈ 27.2 µM) | 3.2 (≈ 6.95 µM) | 50 (≈ 109 µM) | 6.3 (≈ 13.7 µM) | 25 (≈ 54.3 µM) | 25 (≈ 54.3 µM) | CCOC(=O)c1c(N)oc2c1c(Sc1ccc(Br)cc1)c(O)c1ncncc12
12 | 6.3 (≈ 15.8 µM) | 3.2 (≈ 8.01 µM) | 12.5 (≈ 31.3 µM) | 50 (≈ 125 µM) | 6.3 (≈ 15.8 µM) | 3.2 (≈ 8.01 µM) | CCOC(=O)c1c(N)oc2c1c(Sc1ccc(F)cc1)c(O)c1ncncc12
13 | 50 (≈ 120 µM) | 12.5 (≈ 30.1 µM) | 12.5 (≈ 30.1 µM) | 25 (≈ 60.1 µM) | 50 (≈ 120 µM) | 25 (≈ 60.1 µM) | CCOC(=O)c1c(N)oc2c1c(Sc1cccc(Cl)c1)c(O)c1ncncc12

— ChEMBL document CHEMBL1932990, “Synthesis and antifungal activity of 6,7-bis(arylthio)-quinazoline-5,8-diones and furo[2,3-f]quinazolin-5-ols” (2012)
